Activity calls are given as the source filed them. The rule behind the calls is not given here.
Columns and labels:
[1] = Displacement of racemic [3H]CP-101606 from rat forebrain membrane N-methyl-D-aspartate glutamate receptor 2B
[2] = biological target: T1, Glutamate receptor ionotropic, NMDA 2B (Rattus norvegicus, UniProt Q00960); assay: Ability to displace of racemic […] of [3H]CP-101606 binding to N-methyl-D-aspartate glutamate receptor 2B in rat forebrain membranes.; assay type: cell membranes, Membrane
T1 sequence (Q00960 whole entry): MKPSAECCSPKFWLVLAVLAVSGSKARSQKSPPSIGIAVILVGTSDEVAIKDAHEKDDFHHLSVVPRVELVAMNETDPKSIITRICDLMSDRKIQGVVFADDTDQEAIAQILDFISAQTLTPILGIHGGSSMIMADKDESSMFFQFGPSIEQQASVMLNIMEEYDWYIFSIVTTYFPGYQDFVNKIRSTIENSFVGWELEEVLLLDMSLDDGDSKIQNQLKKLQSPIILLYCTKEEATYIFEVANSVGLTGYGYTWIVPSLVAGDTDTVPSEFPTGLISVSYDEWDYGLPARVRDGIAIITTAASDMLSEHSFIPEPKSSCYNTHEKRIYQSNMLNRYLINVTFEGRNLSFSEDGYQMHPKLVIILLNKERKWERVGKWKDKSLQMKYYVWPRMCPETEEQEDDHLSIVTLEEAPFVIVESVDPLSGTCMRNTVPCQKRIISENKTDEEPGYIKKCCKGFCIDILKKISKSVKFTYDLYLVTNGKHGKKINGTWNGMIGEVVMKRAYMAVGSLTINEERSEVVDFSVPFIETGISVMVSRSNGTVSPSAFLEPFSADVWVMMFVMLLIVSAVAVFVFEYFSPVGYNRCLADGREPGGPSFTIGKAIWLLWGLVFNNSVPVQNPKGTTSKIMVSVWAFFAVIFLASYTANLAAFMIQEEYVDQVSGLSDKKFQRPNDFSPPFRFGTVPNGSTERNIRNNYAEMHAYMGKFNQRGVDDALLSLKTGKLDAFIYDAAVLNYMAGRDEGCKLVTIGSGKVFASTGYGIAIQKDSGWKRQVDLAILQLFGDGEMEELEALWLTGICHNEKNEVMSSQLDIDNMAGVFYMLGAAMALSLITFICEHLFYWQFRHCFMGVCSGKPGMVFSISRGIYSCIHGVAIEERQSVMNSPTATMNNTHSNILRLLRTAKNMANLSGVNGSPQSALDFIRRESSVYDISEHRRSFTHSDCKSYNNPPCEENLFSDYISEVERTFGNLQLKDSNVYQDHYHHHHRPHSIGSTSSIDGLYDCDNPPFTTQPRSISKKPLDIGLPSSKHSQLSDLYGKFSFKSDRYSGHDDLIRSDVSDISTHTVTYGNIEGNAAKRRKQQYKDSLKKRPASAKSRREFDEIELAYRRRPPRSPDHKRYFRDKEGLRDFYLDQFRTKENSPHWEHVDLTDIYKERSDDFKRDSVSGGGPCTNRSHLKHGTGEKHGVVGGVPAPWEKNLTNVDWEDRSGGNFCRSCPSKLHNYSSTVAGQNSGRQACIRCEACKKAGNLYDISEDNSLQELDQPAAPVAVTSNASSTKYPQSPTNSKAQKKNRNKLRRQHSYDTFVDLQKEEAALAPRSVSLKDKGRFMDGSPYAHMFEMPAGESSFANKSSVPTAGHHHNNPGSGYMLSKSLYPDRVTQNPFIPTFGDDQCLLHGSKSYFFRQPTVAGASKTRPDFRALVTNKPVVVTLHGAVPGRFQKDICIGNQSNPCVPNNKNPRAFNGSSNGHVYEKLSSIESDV

Rattus norvegicus [3] = species on record: Rattus norvegicus; assay: Compound was tested for neuroprotection against NMDA-Induced toxicity in cultured rat hippocampal neurons.; assay type: functional
Rattus norvegicus [4] = assay: Compound was evaluated in vivo for blockade of haloperidol induced catalepsy in rat when administered subcutaneously; assay type: functional; conditions: sc
Outline: (§1)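 Rats given haloperidol were scored for catalepsy as remaining perched on an elevated bar. Test drug was given peripherally beforehand. ED50 in mg/kg ± SEM.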

Rattus norvegicus [5] = assay: Compound was evaluated in vivo for blockade of haloperidol induced catalepsy in rat when administered perorally.; assay type: functional; conditions: po; outline: as §1
Rattus norvegicus [6] = assay: Compound was evaluated in vivo for blockade of haloperidol induced catalepsy in rat when administered perorally; assay type: functional; conditions: po; outline: as §1
[7] = biological target: T1, Glutamate receptor ionotropic, NMDA 2B; assay: Compound was evaluated for its blocking effect against N-methyl-D-aspartate glutamate receptor 2B; design: species or system xenopus oocytes
Mus musculus [8] = assay: Compound was evaluated in vivo for blockade of NMDA-stimulated fos induction in mouse when administered intravenously.; assay type: functional; conditions: iv
Rattus norvegicus [9] = assay: Compound was evaluated for blockade of CSD in rats; rat protected /tested(mg/kg iv bolus+mg/kgh iv infusion) = 2/3 (0.6+0.6); assay type: functional, organism-based
[10] = Compound was evaluated for blockade of CSD as rats protected/ rats tested after a iv dose of 0.6 mg/kg followed by an infusion of 0.6 mg/kgh; 2/3; assay type: functional, organism-based
Rattus norvegicus [11] = assay: Compound was evaluated for blockade of CSD in rats; rat protected /tested(mg/kg iv bolus+mg/kgh iv infusion) = 0/2 (0.2+0.2); assay type: functional, organism-based
[12] = Compound was evaluated for blockade of CSD as rats protected/ rats tested after a iv dose of 0.2 mg/kg followed by an infusion of 0.2 mg/kg/h; 0/2; assay type: functional, organism-based
[13] = Compound was evaluated for blockade of CSD as rats protected/ rats tested after a iv dose of 2 mg/kg followed by an infusion of 2 mg/kgh; 2/2; assay type: functional, organism-based
Mus musculus [14] = assay: Compound was evaluated in vivo for blockade of NMDA-stimulated fos induction in mouse; assay type: functional
Rattus norvegicus [15] = species on record: Rattus norvegicus; assay: Compound was tested for neuroprotection against NMDA-Induced toxicity in cultured hippocampal neurons.; assay type: functional
Outline: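 Neuron loss was induced by NMDA or glutamate in primary rat hippocampal neuron cultures, and inhibition of that loss was measured.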

SMILES	IC50 [1] [µM]	IC50 (Rattus norvegicus [3]; Rattus norvegicus) [µM]	further results
Oc1ccc2c(c1)OC[C@@H](N1CCC(O)(c3ccc(C(F)(F)F)cc3)CC1)[C@H]2O	0.02		
Oc1ccc2c(c1)OC[C@@H](N1CCC(O)(c3ccc(F)cc3)CC1)C2			IC50 [2]: 0.3 µM
Oc1ccc2c(c1)OC[C@@H](N1CCC(c3ccccc3)CC1)[C@H]2O		0.025	
Oc1ccc2c(c1)OC1C[C@]1(N1CCC(O)(c3ccc(F)cc3)CC1)[C@H]2O (stereo not given in full)		1	
Oc1ccc2c(c1)OC[C@@H](N1CCC(O)(c3ccccc3)CC1)[C@@H]2O		0.383	
Oc1ccc2c(c1)OC[C@H](N1CCC(O)(c3ccc(F)cc3)CC1)[C@@H]2O	0.035	0.011	ED50 (Rattus norvegicus [4]): 1.1 mg/kg; ED50 (Rattus norvegicus [5]): 6.8 mg/kg
Oc1ccc2c(c1)OC[C@@H](N1CCC(O)(CCc3ccccc3)CC1)[C@H]2O		0.02	
Oc1ccc2c(c1)OC[C@@H](N1CCC(Cc3ccccc3)CC1)[C@H]2O	0.13	0.16	
CO[C@H]1c2ccc(O)cc2OC[C@H]1N1CCC(O)(c2ccc(F)cc2)CC1	> 0.3		
Oc1ccc2c(c1)OC[C@@H](N1CCC(O)(Cc3ccccc3)CC1)[C@H]2O		0.533	
Oc1cc2c(cc1F)[C@H](O)[C@H](N1CCC(O)(c3ccc(F)cc3)CC1)CO2	0.017	0.023	
COc1ccc2c(c1)OC[C@@H](N1CCC(O)(c3ccc(F)cc3)CC1)[C@H]2O	> 0.3		
Oc1ccc2c(c1)OC[C@H](N1CCC(O)(c3ccccc3)CC1)[C@@H]2O	0.107	0.108	
Oc1ccc2c(c1)OC[C@@H](N1CCC(O)(c3ccccc3)CC1)[C@H]2O (stereo in doubt; 3a)	0.054		IC50 (Rattus norvegicus [3]): 0.129 µM
Oc1ccc2c(c1)OC[C@@H](N1CCC(O)(c3ccccc3)CC1)[C@H]2O (stereo in doubt; 5a)	0.031		IC50 (Rattus norvegicus [3]): 0.009 µM
Oc1ccc2c(c1)OC[C@@H](N1CCC(O)(c3ccc(F)cc3)CC1)[C@H]2O (stereo in doubt; 10a)	0.028	0.005	
Oc1ccc2c(c1)OC[C@@H](N1CCC(O)(c3ccc(F)cc3)CC1)[C@H]2O (stereo in doubt; 12a) [listing 1 of 2 here]	0.018		ED50 (Rattus norvegicus [4]): 0.3 mg/kg; ED50 (Rattus norvegicus [6]): 1.2 mg/kg; IC50 [7]: 0.206 µM; ED50 (Mus musculus [8]): 4 mg/kg; IC50 (Rattus norvegicus [3]): 0.004 µM
Oc1ccc2c(c1)OC[C@@H](N1CCC(O)(c3ccc(F)cc3)CC1)[C@H]2O (stereo in doubt; 12a) [listing 2 of 2 here]			Blockade effect (Rattus norvegicus [9]): Partially active; Ratio [10]: Partially active; Blockade effect (Rattus norvegicus [11]): inactive; Ratio [12]: inactive; Ratio [13]: Active
C[C@@H]([C@@H](O)c1ccc(O)cc1)N1CCC(O)(c2ccccc2)CC1 [TRAXOPRODIL]	0.027		ED50 (Rattus norvegicus [4]): 0.4 mg/kg; ED50 (Mus musculus [14]): 1 mg/kg; IC50 (Rattus norvegicus [15]): 0.011 µM

Source: ChEMBL document CHEMBL1131319, “(3R,4S)-3-[4-(4-fluorophenyl)-4-hydroxypiperidin-1-yl]chroman-4,7-diol: a conformationally restricted analogue of the NR2B subtype-selective NMDA antagonist (1S,2S)-1-(4-hydroxyphenyl)-2-(4-hydroxy-4-phenylpiperidino)- 1-propanol” (J Med Chem, 1998)
